FLuc stim CS: FLuc activators, initial screening, artefact control for FLuc-dependent activation tests, biochemical, ATPlite luminescence; ATPlite luciferase biochemical, 10 min; 0 = ATP-free wells, 1 = DMSO control; AID 1027, 2008; Luciferin 4-monooxygenase (Photinus pyralis), P08659; activation factor at 10 µM; 200,000 tested, under 10 active;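 active means luciferase activation factor, scaled between plate controls, of at least 2 with compound at 10 µM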
Target sequence (P08659 whole entry, looked up): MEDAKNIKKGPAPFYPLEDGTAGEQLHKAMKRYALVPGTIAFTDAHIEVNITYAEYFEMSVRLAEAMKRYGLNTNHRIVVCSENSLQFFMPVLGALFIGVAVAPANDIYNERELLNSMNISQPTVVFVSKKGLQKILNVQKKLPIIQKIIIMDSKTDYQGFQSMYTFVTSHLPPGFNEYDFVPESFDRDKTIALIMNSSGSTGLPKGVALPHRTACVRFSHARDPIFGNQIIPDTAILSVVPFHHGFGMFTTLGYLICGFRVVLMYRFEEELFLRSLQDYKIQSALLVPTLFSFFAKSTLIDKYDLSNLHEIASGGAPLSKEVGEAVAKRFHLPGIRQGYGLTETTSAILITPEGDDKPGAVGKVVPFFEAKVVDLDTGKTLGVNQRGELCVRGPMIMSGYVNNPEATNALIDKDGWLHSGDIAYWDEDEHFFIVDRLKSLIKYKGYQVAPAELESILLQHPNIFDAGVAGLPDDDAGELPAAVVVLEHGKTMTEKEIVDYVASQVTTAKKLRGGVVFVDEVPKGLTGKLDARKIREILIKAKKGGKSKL
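test system = cell-free luciferase reagent | medium = PBS as buffer for the ATP substrate | dosing = test compounds dosed from 2 mM stocks in 100% DMSO | incubation = 10 min at ambient temperature | detection = luminescence measurement of luciferase light output | benchmarks = low control with PBS replacing ATP, high control enzyme plus ATP without compound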
Platelet DG rel: inhibitors of platelet dense granule secretion, primary screen, cell-based, MLPCN, human platelets. inhibition, %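 (compounds screened at 7.5 µM in platelet-rich plasma)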. 300,000 tested, 0.22% active. human platelet-rich plasma, SFLLRN dense granule ATP release, luminescence;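 active means mean replicate score, as percent of positive control, at or above 50; inconclusive means mean below 50 but at least one replicate at or above 50; inactive means mean and every replicate below 50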
C8 TRAIL sens: viability loss with TRAIL in NB7+C8 cells, primary screen, TRAIL sensitizer project, cell-based, ATPlite luminescence | AID 624354, 2012 | inhibition (viability loss, TRAIL sensitization), % at 10 µM | 360,000 tested, 1% active;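 active means compounds causing at least 50% loss of cell viability in the single-dose screen, relative to plate controls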
PPC-1+TRAIL kill: compounds killing PPC-1 cancer cells with TRAIL present, primary screen, TRAIL potentiator project, ATPLite luminescence, uHTS. cell killing (% activity), % at 4 µM or 5 µM. 220,000 tested, 0.41% active. PPC-1 cells + TRAIL, ATPLite viability luminescence;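 active means cell killing above 50% in the first pass at 4 µM, then a duplicate retest at 5 µM averaging 50% or more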;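 further: plate controls were cells with TRAIL plus DMSO for no effect and medium-only wells lacking cells for full effect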
FLuc inh counter: firefly luciferase enzyme inhibitors, primary screen, artefact control for luciferase-based inhibitor screens, biochemical, luminescence, ATPLite; Luciferin 4-monooxygenase (Photinus pyralis), P08659; AID 1006, 2008; 200,000 tested, 1.5% active; 10 min; inhibition, % at 10 µM;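 active means inhibition above about 50% when tested at 10 µM, limit read from the data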
PPC-1 tox: cytotoxicity in PPC-1 cells, confirmation, cytotoxicity control for TRAIL apoptosis potentiator project, cell-based, ATP content luminescence. PPC-1 viability, ATPlite luminescence, overnight. shares compounds with PPC-1+TRAIL kill. AID 1447, 2008. 1,200 tested, 50% active. cytotoxicity, % at 5 µM;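 active means reconfirmed compounds whose average cytotoxicity reaches 50% or more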;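 further: 0% = DMSO-treated cells and 100% = wells holding medium but no cells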
Starred values were filed as active, the others as inactive; ? = inconclusive; . = no result given. Compounds with a hit are over-represented: about 1.6% of the library has one in this group of screens.

SMILES	FLuc stim CS	Platelet DG rel	C8 TRAIL sens	PPC-1+TRAIL kill	FLuc inh counter	PPC-1 tox
Cc1cccc(NC(=O)c2nc[nH]c2C(=O)NC[C@H](C)O)c1	.	.	-12	.	.	.
CC(=O)c1cccc(NC(=O)C2Cc3c(-c4cccc(F)c4)ccnc3O2)c1 (stereo not drawn)	.	.	19	.	.	.
C=CCNC(=O)c1ccc2c3n(nc2c1)-c1ccccc1CO3	.	24	86*	84*	.	84*
COc1ccc(N2CCN(Cc3nc4cc(Cl)ccc4c(=O)[nH]3)CC2)cc1	1	-4	-5	0	-5	6
O=C(/C=C\Nc1ccc2c(c1)OCO2)c1ccc2c(c1)OCO2	0.1	18	83*	85*	89*	84*
Cc1ccc(OCc2nc(-c3ccccn3)no2)c(Br)c1	0.2	8	59*	35	79*	37
O=C(NCc1ccccc1)c1cc(C2CCCN(S(=O)(=O)c3ccccc3)C2)on1 (stereo not drawn)	.	.	-19	.	.	.
CCC(CC)C(=O)N(C)c1c(C)nc2c(OCc3ccc(F)c(F)c3)cccn12	.	.	5	.	.	.
O=C(Nc1ccccn1)c1cc2ccccc2o1	0.1	?	83*	81*	95*	80*
CN1/C(=C\C(=O)C[n+]2cccc(C(N)=O)c2)C(C)(C)c2ccccc21	1.1	-9	1	22	-6	.
CC(=O)Nc1ccc(C)cc1	.	.	-2	.	.	.
O=C(COc1ccccc1)NC1=NCCS1	0.7	0	-5	1	31	.
O=C1C(=O)c2ccc(-c3ccccc3)cc2-c2ccccc21	1	-2	93*	97*	-5	97*
OC[C@@H]1CN(Cc2cccs2)C[C@H](n2cnc3c(NCc4ccc(F)cc4)ncnc32)O1	.	.	9	.	.	.
O=C(Nc1nccs1)c1cn2ccccc2n1	.	14	40	61*	.	59*
CC(C)c1nc(NCC2CCCO2)c(C#N)c2c1COC(C)(C)C2 (stereo not drawn)	1	-2	-12	-2	-4	-7
COCCNC(=O)c1ccc2c3n(nc2c1)-c1ccccc1CO3	.	16	58*	50*	.	55*
CCCOc1ccc(C2(C(=O)O)CCCC2)cc1	1.1	0	-10	11	-7	13
CCCCNC(=O)C1(C)CCN1C(=O)c1cc(F)ccc1C (stereo not drawn)	.	.	-36	.	.	.
Cc1cc(C(=O)COC(=O)c2cccn2C)c(C)n1Cc1ccco1	0.2	2	63*	38	80*	24
COc1cccc(C(=O)CN(C(=O)c2ccc(Cl)c(Cl)c2)N2C(=O)C3CCCCC3C2=O)c1 (stereo not drawn)	1.1	-1	-5	8	-10	-7
NC(=O)CSc1nc(N)c2c3c(sc2n1)CCCCC3	0.8	-4	26	4	24	.
O=[N+]([O-])c1ccc(N/N=C/c2ccc(O)c(O)c2O)c(S(=O)(=O)N2CCOCC2)c1	1	3	14	4	1	8
COc1ccc(NC(=O)C2c3ccccc3OCC(=O)N2Cc2ccc3c(c2)OCO3)cc1 (stereo not drawn)	.	.	-15	.	.	.
CC(C)CC(=O)Nc1ccc(-c2cn3ccsc3n2)cc1	0.1	.	83*	71*	92*	71*
SMILES	FLuc stim CS	Platelet DG rel	C8 TRAIL sens	PPC-1+TRAIL kill	FLuc inh counter	PPC-1 tox
O=C(COc1ccccc1Cl)OCC(=O)N1CCN(S(=O)(=O)c2ccccc2)CC1	1	4	-16	10	0	8
Cc1ccc(C(=O)Nc2ccc3c(c2)CCC3)cc1	0.1	-14	79*	52*	90*	53*
Cn1cnnc1Sc1ccc(C(=O)OCC(=O)NC2CC2)cc1[N+](=O)[O-]	1	.	0	14	-2	1
COC(=O)[C@]12CCCCC=C1N(CCC1=CCCCC1)C(=O)[C@H](CC(=O)N1CCC(c3ccccc3)CC1)C2	.	.	4	.	.	.
O=C1C(Cl)=C(NCCN2CCCCC2)C(=O)c2ccccc21	1.1	1	92*	48	-6	46
Cc1cccc(-c2cc(N)n(-c3ccccc3)n2)c1	0.3	.	24	28	72*	27
Cc1onc(-c2ccccc2)c1C(=O)N1CCC(C)(C(=O)NS(=O)(=O)C2CC2)C1 (stereo not drawn)	.	.	-6	.	.	.
CCOc1ccccc1N1CCN(C(=O)C2c3ccccc3Oc3ccccc32)CC1	1.1	-1	14	3	-9	-7
Cc1ccc(CSc2nc3ncccc3[nH]2)cc1	0.2	3	67*	49	83*	48
CCN(CC)C(=O)CN(c1cc2c(cc1OC)oc1ccccc12)S(=O)(=O)c1ccccc1	1.1	0	0	-8	-8	-19
COc1cccc(/C=N/NC(=S)Nc2cccc(C(=O)O)c2)c1O	0.4	3	87*	37	62*	35
CCCNC(=O)OC1CC2CC1[C@H]1CCCCN1C2=O (stereo partly drawn)	.	.	-11	.	.	.
Cc1cc(C)n(CCNC(=O)[C@H]2O[C@@H](n3cnc4c(N)ncnc43)[C@H](O)[C@@H]2O)n1	.	.	4	.	.	.
COc1cccc(C(=O)Nc2nc3ccccc3[nH]2)c1	0.1	31	83*	71*	91*	73*
N/C(=N\OC(=O)c1ccccc1Cl)c1ccccn1	0.1	56*	79*	66*	93*	70*
Cn1c(C(=O)Nc2ccc3c(c2)OCO3)cc2sccc21	0.5	-1	32	6	53*	12
Cc1ccc2sc(N(CCCN(C)C)C(=O)c3ccc(S(=O)(=O)N(C)C)cc3)nc2c1C	1	6	-9	16	-4	.
COC(=O)COc1ccc2c(=O)c(-c3ccccc3)coc2c1	.	11	4	0	.	.
C[C@H](CO)N1C[C@H](C)[C@@H](CN(C)C(=O)NC2CCCCC2)Oc2c(NS(=O)(=O)c3ccc(F)cc3)cccc2C1=O	.	.	-10	.	.	.
COc1ccc(CC(=O)N(Cc2ccccc2)c2cccc(C)c2)cc1OC	.	2	-14	.	.	.
CCOC(=O)N1CCN(S(=O)(=O)c2ccc(OCC(=O)OC)cc2)CC1	1.1	.	-15	-2	-8	3
Cc1[nH]ccc2cc3nc4ccccc4c3cc12	.	.	34	.	.	.
CCN1CCN(c2nc3c(c(=O)[nH]c(=O)n3C)n2Cc2cccc(C)c2)CC1	.	.	-15	.	.	.
O=C(N/N=C/c1cc([N+](=O)[O-])ccc1O)c1ccncc1	.	3	-5	13	.	.
O=C(CSc1ccc(Cl)cc1)N1CCOCC1	1	-4	-4	1	-1	5
O=c1c2ccccc2cnn1-c1nc2ccccc2[nH]1	0	74*	94*	94*	98*	94*
CCCc1cc(=O)[nH]c(SCC(=O)N2CCN(c3ccc(F)cc3)CC2)n1	1.1	-1	-3	7	-8	0
